{
  "source": "ChEMBL document CHEMBL4376826",
  "about": "(J Med Chem, 2020)",
  "key": {"[1]": {"assay": "Drug level in beta-naphthoflavone/phenobarbital-induced rat liver S9 fraction treated with 100 ug/ml Ezutromid-1 assessed as compound formation in presence of NADPH measured after 4 hrs by UV-Vis spectroscopy", "type": "ADME, subcellular", "settings": "s9, 4 h; call rule not given here"}, "[2]": {"assay": "Half life in human hepatocytes", "type": "ADME, cell-based, Hepatocyte", "procedure,_shortened": "(§1)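 Metabolic stability of the dihydrodiols measured in vitro with mouse and human liver S9 fractions and with mouse and human hepatocytes; half-life from substrate depletion.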"}, "[3]": {"target": "T1, Amine oxidase [flavin-containing] B (Homo sapiens, UniProt P27338)", "T1 sequence (P27338 whole entry)": "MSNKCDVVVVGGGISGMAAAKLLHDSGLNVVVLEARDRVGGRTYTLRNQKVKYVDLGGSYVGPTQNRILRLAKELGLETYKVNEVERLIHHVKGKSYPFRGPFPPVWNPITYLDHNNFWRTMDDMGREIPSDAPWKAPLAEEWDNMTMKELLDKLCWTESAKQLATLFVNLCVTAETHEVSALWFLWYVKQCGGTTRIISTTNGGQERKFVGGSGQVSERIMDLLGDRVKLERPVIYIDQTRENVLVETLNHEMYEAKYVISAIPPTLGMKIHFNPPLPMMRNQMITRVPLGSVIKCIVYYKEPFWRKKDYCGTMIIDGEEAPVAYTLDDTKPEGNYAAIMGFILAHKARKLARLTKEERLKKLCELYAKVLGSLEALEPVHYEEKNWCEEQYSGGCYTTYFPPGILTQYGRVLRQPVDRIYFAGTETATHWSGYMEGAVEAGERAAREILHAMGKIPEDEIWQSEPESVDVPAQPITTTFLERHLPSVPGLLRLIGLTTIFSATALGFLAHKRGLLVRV", "assay": "Inhibition of monoamino oxidase B (unknown origin) at 10 uM"}, "[4]": {"target": "UGT1A4 (Homo sapiens, UniProt P22310)", "sequence (P22310 whole entry)": "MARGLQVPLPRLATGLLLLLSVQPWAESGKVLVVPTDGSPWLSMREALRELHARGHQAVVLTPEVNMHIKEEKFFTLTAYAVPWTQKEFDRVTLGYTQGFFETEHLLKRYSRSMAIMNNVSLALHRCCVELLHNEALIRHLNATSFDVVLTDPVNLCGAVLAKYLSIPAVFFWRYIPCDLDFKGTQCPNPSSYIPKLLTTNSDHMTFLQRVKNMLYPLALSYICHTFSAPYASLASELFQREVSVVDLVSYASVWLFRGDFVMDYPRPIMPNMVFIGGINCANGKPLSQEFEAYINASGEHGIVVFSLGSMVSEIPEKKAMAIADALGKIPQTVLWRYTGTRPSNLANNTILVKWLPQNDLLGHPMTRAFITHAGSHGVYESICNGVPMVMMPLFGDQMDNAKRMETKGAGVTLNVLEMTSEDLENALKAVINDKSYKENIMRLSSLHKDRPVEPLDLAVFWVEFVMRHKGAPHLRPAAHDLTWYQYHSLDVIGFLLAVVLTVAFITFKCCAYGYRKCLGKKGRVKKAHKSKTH", "assay": "Inhibition of human UGT1A4 assessed as residual enzyme activity at 10 uM relative to control", "type": "ADME", "settings": "read-out: Activity"}, "[5]": {"assay": "Protein binding in human plasma assessed as bound fraction", "type": "ADME, cell-free", "settings": "read-out: PPB (converted)", "procedure,_shortened": "(§2)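 Binding measured in 100% plasma; reported as fraction bound.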"}, "[6]": {"target": "UDP-glucuronosyltransferase 1A4 (Homo sapiens, UniProt P22310)", "sequence (P22310 whole entry)": "as above", "assay": "Drug metabolism assessed as human UGT1A4-mediated metabolism by measuring intrinsic clearance", "type": "ADME", "settings": "recombinant enzyme"}, "[7]": {"target": "UGT1A3 (Homo sapiens, UniProt P35503)", "sequence (P35503 whole entry)": "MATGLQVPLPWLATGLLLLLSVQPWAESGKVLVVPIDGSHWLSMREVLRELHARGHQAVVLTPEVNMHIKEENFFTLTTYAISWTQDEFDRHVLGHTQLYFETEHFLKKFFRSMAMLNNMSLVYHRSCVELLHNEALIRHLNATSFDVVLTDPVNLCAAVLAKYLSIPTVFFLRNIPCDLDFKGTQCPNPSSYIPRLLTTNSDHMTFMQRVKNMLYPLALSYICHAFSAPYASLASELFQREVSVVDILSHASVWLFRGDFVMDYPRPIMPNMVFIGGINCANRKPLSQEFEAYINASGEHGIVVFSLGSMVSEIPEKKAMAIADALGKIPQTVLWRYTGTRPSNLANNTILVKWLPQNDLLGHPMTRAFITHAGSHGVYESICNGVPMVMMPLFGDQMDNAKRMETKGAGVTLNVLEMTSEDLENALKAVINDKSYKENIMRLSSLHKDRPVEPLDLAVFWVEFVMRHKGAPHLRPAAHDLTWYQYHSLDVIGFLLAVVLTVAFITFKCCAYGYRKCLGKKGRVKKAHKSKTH", "assay": "Inhibition of human UGT1A3 assessed as residual enzyme activity at 10 uM relative to control", "type": "ADME", "settings": "read-out: Activity"}, "[8]": {"assay": "Intrinsic clearance in mouse liver S9 fraction", "type": "ADME, subcellular", "settings": "read-out: CLH"}, "[9]": {"target": "UGT1A9 (Homo sapiens, UniProt O60656)", "sequence (O60656 whole entry)": "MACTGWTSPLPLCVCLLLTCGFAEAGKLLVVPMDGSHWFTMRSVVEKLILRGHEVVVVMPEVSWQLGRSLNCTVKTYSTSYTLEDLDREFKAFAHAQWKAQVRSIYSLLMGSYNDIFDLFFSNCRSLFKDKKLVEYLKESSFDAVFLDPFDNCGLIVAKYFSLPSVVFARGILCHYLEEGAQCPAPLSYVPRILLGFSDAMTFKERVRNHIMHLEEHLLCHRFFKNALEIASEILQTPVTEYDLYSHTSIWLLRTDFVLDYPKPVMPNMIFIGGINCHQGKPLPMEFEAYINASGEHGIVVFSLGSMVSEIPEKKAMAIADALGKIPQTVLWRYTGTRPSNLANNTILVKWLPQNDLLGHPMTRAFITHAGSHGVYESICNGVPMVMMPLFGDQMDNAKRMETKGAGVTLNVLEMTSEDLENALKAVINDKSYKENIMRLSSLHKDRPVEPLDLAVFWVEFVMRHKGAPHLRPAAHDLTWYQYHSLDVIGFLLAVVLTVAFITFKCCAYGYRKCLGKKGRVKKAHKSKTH", "assay": "Inhibition of human UGT1A9 assessed as residual enzyme activity at 10 uM relative to control", "type": "ADME", "settings": "read-out: Activity"}, "[10]": {"target": "Solute carrier organic anion transporter family member 1B3 (Homo sapiens, UniProt Q9NPD5)", "sequence (Q9NPD5 whole entry)": "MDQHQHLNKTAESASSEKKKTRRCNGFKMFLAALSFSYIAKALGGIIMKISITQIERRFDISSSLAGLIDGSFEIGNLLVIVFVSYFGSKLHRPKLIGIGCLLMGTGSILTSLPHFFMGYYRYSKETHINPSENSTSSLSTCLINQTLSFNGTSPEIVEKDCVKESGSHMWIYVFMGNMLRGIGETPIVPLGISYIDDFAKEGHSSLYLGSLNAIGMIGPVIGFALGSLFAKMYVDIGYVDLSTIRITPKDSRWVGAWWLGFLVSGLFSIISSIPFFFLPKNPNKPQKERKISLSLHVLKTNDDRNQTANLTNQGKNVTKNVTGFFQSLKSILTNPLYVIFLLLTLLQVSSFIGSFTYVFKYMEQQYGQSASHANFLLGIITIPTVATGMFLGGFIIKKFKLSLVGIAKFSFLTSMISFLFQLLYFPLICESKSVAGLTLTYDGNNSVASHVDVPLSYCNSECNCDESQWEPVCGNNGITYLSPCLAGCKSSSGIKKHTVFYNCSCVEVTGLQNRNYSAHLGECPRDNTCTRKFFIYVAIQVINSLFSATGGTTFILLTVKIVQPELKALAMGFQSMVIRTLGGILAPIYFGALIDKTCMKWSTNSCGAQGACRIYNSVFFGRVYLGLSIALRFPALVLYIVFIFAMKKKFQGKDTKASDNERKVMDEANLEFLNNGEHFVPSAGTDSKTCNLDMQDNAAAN", "assay": "Inhibition of OATP1B3 (unknown origin)", "type": "ADME"}, "[11]": {"assay": "Half life in mouse liver S9 fraction", "type": "ADME, subcellular", "procedure,_shortened": "as §1"}, "[12]": {"assay": "Intrinsic clearance in mouse hepatocytes", "type": "ADME, cell-based, Hepatocyte"}, "[13]": {"assay": "Half life in human liver S9 fraction", "type": "ADME, subcellular", "procedure,_shortened": "as §1"}, "[14]": {"assay": "Intrinsic clearance in human liver S9 fraction", "type": "ADME, subcellular", "settings": "read-out: CLH"}, "[15]": {"assay": "Lipophilicity, logD of the compound at pH 7.4", "type": "physicochemical", "settings": "buffer"}, "[16]": {"assay": "Inhibition of adenosine transporter (unknown origin) at 10 uM", "type": "ADME", "settings": "human"}, "[17]": {"assay": "Intrinsic clearance in human hepatocytes", "type": "ADME, cell-based, Hepatocyte"}, "[18]": {"target": "Broad substrate specificity ATP-binding cassette transporter ABCG2 (Homo sapiens, UniProt Q9UNQ0)", "sequence (Q9UNQ0 whole entry)": "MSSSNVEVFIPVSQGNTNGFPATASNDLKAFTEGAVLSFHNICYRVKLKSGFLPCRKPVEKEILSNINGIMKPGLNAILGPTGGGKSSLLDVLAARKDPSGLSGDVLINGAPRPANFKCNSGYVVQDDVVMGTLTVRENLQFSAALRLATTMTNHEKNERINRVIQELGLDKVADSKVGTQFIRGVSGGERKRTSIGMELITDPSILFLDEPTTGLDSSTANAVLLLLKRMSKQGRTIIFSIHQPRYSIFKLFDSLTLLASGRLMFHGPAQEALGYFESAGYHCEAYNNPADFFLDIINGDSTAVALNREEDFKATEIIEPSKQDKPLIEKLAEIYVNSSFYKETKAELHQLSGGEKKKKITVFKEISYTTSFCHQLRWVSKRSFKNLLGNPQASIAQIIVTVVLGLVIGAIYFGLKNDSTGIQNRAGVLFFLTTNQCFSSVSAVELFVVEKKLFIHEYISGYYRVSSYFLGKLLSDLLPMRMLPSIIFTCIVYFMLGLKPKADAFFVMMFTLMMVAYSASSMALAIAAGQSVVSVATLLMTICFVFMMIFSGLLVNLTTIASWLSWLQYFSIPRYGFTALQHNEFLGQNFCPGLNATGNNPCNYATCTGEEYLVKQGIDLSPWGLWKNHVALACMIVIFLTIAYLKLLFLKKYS", "assay": "Inhibition of BCRP (unknown origin)", "type": "ADME"}, "[19]": {"assay": "Permeability at pH 7.4 by PAMPA", "type": "ADME", "settings": "read-out: permeability"}, "[20]": {"assay": "Retention time in human plasma by LC-MS/MS analysis", "type": "ADME, cell-free"}, "[21]": {"assay": "Protein binding in mouse plasma assessed as bound fraction", "type": "ADME, cell-free", "settings": "read-out: PPB (converted)", "procedure,_shortened": "as §2"}, "[22]": {"assay": "Retention time in beta-naphthoflavone/phenobarbital-induced rat liver S9 fraction at 100 ug/ml in presence of NADPH by LC-MS/MS analysis", "type": "ADME, subcellular"}, "[23]": {"tested_on": "UDP-glucuronosyltransferases (UGTs)", "assay": "Drug metabolism assessed as human UGT-mediated metabolism by measuring intrinsic clearance", "type": "ADME, protein assay"}, "[24]": {"assay": "Half life in mouse hepatocytes", "type": "ADME, cell-based, Hepatocyte", "procedure,_shortened": "as §1"}, "[25]": {"assay": "Kinetic aqueous solubility of the compound", "type": "physicochemical", "settings": "buffer; read-out: Kinetic_solubility"}, "[26]": {"target": "Solute carrier organic anion transporter family member 1B1 (Homo sapiens, UniProt Q9Y6L6)", "sequence (Q9Y6L6 whole entry)": "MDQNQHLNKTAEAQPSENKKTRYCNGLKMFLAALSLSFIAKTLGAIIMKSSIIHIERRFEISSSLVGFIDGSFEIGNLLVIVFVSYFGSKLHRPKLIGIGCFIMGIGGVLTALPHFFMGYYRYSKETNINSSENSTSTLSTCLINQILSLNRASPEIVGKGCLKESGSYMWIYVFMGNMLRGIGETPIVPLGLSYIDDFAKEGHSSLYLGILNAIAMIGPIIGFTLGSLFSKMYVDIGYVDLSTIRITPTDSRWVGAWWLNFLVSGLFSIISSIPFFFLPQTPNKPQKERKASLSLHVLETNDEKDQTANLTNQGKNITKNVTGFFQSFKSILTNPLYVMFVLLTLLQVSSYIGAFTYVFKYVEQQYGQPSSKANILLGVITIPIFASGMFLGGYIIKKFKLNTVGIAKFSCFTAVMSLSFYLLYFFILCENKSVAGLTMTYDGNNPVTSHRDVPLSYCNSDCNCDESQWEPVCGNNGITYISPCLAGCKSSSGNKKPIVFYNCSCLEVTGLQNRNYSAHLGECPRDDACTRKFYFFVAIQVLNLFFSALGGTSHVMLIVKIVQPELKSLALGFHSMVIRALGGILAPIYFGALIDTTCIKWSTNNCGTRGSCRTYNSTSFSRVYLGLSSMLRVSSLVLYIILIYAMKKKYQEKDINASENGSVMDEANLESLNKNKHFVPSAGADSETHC", "assay": "Inhibition of OATP1B1 (unknown origin)", "type": "ADME"}},
  "data": [
    {"smiles": "CCS(=O)(=O)c1ccc2oc(-c3ccc4c(c3)[C@@H](O)[C@H](O)C=C4)nc2c1", "values": [
      {"measurement": "Drug uptake", "setting": "[1]", "value": "Metabolite_Detected"},
      {"measurement": "half-life", "setting": "[2]", "value": 2.37, "unit": "h"},
      {"measurement": "inhibition (INH)", "setting": "[3]", "value": "Not Active"},
      {"measurement": "activity at 10 µM", "setting": "[4]", "value": 84, "unit": "%"},
      {"measurement": "fraction unbound", "setting": "[5]", "value": 0.128},
      {"measurement": "CL", "setting": "[6]", "value": "< 2.9", "unit": "µL/min/pmol"},
      {"measurement": "activity at 10 µM", "setting": "[7]", "value": 79, "unit": "%"},
      {"measurement": "microsomal CLint", "setting": "[8]", "value": 13, "unit": "µL/min/mg"},
      {"measurement": "activity at 10 µM", "setting": "[9]", "value": 45, "unit": "%"},
      {"measurement": "inhibition (INH)", "setting": "[10]", "value": "Active"},
      {"measurement": "half-life", "setting": "[11]", "value": 1.87, "unit": "h"},
      {"measurement": "CLH", "setting": "[12]", "value": 5, "unit": "µL/min/mg"},
      {"measurement": "half-life", "setting": "[13]", "value": "> 2.3", "unit": "h"},
      {"measurement": "microsomal CLint", "setting": "[14]", "value": "< 10", "unit": "µL/min/mg"},
      {"measurement": "logD", "setting": "[15]", "value": 1.95},
      {"measurement": "inhibition (INH)", "setting": "[16]", "value": "Not Active"},
      {"measurement": "CLH", "setting": "[17]", "value": 5, "unit": "µL/min/mg"},
      {"measurement": "inhibition (INH)", "setting": "[18]", "value": "Active"},
      {"measurement": "Papp", "setting": "[19]", "value": 34.4, "unit": "×10⁻⁶ cm/s"},
      {"measurement": "Retention_time", "setting": "[20]", "value": 8.9, "unit": "min"},
      {"measurement": "fraction unbound", "setting": "[21]", "value": 0.077},
      {"measurement": "Retention_time", "setting": "[22]", "value": 9, "unit": "min"},
      {"measurement": "CL", "setting": "[23]", "value": "< 5.8", "unit": "µL/min/pmol"},
      {"measurement": "half-life", "setting": "[24]", "value": 2.38, "unit": "h"},
      {"measurement": "solubility kinetic", "setting": "[25]", "value": 210, "unit": "µM"},
      {"measurement": "inhibition (INH)", "setting": "[26]", "value": "Active"}
    ]}
  ]
}
